Active and inactive are the calls of the source. No cut-off for these calls is given here.
What was measured:
[1] = target: Melanocortin receptor 4 (Homo sapiens) (UniProt P32245); assay: Activity at melanocortin 4 receptor (unknown origin)
[2] = target: Glucagon receptor (Homo sapiens) (UniProt P47871); assay: Activity at glucagon receptor (unknown origin)
[3] = target: T1, Glucagon-like peptide 1 receptor (Homo sapiens, UniProt P43220); assay: Positive allosteric modulation of human recombinant GLP1 receptor expressed in 9-3-H cells by calcium mobilization assay; format: functional, cell-based
[4] = target: T1, Glucagon-like peptide 1 receptor; assay: Positive allosteric modulation of human recombinant GLP1 receptor expressed in 9-3-H cells by calcium mobilization assay relative to control; format: functional, cell-based
Cytochrome P450 1A2 = target: T2, Cytochrome P450 1A2 (Homo sapiens, UniProt P05177); assay: Inhibition of CYP1A2 (unknown origin); format: ADME
T2 sequence (P05177 whole entry): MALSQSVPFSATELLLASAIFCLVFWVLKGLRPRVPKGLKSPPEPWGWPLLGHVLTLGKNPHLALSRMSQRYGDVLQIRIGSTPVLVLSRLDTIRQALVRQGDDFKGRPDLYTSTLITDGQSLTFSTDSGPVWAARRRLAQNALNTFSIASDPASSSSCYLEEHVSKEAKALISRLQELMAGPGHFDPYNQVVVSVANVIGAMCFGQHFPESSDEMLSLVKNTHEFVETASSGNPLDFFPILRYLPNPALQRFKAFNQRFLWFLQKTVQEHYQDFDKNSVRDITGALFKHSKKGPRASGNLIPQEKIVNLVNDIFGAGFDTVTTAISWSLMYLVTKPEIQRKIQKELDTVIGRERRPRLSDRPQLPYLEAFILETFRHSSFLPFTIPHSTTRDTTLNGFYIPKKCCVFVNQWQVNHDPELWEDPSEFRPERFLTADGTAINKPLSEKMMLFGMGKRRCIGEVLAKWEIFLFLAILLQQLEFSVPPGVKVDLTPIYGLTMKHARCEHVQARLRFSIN
How it was run: (§1)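 An in vitro cassette P450 inhibition assay was run in microsomes, with 1A2, 2C9, 2D6 and 3A4 tested together. IC50 values are reported in μM.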

Cytochrome P450 2D6 = Cytochrome P450 2D6 (Homo sapiens, UniProt P10635); assay: Inhibition of CYP2D6 (unknown origin); format: ADME; how it was run: as §1
Plasma [5] = assay: Fraction unbound in rat plasma; format: ADME, cell-free
Cytochrome P450 3A4 = Cytochrome P450 3A4 (Homo sapiens, UniProt P08684); assay: Inhibition of CYP3A4 (unknown origin)
Cytochrome P450 2C9 = Cytochrome P450 2C9 (Homo sapiens, UniProt P11712); assay: Inhibition of CYP2C9 (unknown origin); format: ADME; how it was run: as §1
Plasma [6] = assay: Fraction unbound in human plasma; format: ADME, cell-free
[7] = target: T1, Glucagon-like peptide 1 receptor; assay: Positive allosteric modulation of human recombinant GLP1 receptor expressed in 9-3-H cells by calcium mobilization assay in presence of EC20 of exenatide; format: functional, cell-based
[8] = target: T1, Glucagon-like peptide 1 receptor; assay: Positive allosteric modulation of human recombinant GLP1 receptor expressed in 9-3-H cells by calcium mobilization assay in presence of EC20 of GLP1; format: functional, cell-based
[9] = target: T1, Glucagon-like peptide 1 receptor; assay: Positive allosteric modulation of human recombinant GLP1 receptor expressed in 9-3-H cells by calcium mobilization assay in presence of EC20 of liragulitide relative to control; format: functional, cell-based
[10] = target: T1, Glucagon-like peptide 1 receptor; assay: Positive allosteric modulation of human recombinant GLP1 receptor expressed in 9-3-H cells by calcium mobilization assay in presence of EC20 of GLP1 relative to control; format: functional, cell-based
[11] = target: T1, Glucagon-like peptide 1 receptor; assay: Positive allosteric modulation of human recombinant GLP1 receptor expressed in 9-3-H cells by calcium mobilization assay in presence of EC20 of exenatide relative to control; format: functional, cell-based
Brain = assay: Fraction unbound in rat brain homogenate; format: ADME, tissue-based
[12] = Intrinsic clearance in rat liver microsomes; format: ADME; settings: read-out: CLH
[13] = target: T1, Glucagon-like peptide 1 receptor; assay: Positive allosteric modulation of human recombinant GLP1 receptor expressed in 9-3-H cells assessed as fold change at 30 uM by calcium mobilization assay […] relative to control; format: functional, cell-based
Rattus norvegicus = assay: Volume of distribution at steady state in rat at 1 mg/kg, iv and […], po; format: ADME, organism-based; design: dose 1 mg/kg, route oral; settings: in vivo
How it was run: (§2)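 Male Sprague–Dawley rats were dosed IV at 1 mg/kg and PO at […]. Plasma pharmacokinetic parameters were derived from these doses.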

[14] = Half life in rat at 1 mg/kg, iv and […], po; format: ADME, organism-based; design: dose 1 mg/kg, route oral; settings: in vivo; how it was run: as §2
Nucleic Acid = assay: Ratio of drug level in brain to plasma at 10 mg/kg, ip; format: ADME, organism-based; design: dose 10 mg/kg, route intraperitoneal; settings: rat
How it was run: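 Rats were dosed IP at 10 mg/kg. Plasma and brain levels were measured at 0.5 h, and the brain:plasma ratio was given as Kp and as Kp,uu, using unbound fractions.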

[15] = Intrinsic clearance in human liver microsomes; format: ADME; settings: read-out: CLH
How it was run: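 Human liver microsome clearance was scaled to predicted hepatic clearance by the well-stirred model. The model used 20 g liver per kg body weight and 21 mL/kg hepatic blood flow.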

[16] = target: T1, Glucagon-like peptide 1 receptor; assay: Positive allosteric modulation of human recombinant GLP1 receptor expressed in 9-3-H cells by calcium mobilization assay in presence of EC20 of liragulitide; format: functional, cell-based

T1 sequence (P43220 whole entry): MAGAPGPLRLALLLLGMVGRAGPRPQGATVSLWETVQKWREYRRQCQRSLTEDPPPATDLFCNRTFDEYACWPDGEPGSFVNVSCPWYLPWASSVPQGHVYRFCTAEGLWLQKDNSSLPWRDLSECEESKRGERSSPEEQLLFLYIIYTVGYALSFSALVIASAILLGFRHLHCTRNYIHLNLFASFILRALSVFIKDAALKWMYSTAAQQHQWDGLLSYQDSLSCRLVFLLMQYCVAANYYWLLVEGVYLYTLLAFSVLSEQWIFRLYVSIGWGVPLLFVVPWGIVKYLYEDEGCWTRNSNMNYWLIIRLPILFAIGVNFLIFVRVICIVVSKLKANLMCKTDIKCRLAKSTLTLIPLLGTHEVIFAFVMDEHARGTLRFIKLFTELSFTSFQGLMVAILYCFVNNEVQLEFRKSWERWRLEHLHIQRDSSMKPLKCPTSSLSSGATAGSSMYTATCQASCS
Chain of Cytochrome P450 2C9 (P11712 whole entry): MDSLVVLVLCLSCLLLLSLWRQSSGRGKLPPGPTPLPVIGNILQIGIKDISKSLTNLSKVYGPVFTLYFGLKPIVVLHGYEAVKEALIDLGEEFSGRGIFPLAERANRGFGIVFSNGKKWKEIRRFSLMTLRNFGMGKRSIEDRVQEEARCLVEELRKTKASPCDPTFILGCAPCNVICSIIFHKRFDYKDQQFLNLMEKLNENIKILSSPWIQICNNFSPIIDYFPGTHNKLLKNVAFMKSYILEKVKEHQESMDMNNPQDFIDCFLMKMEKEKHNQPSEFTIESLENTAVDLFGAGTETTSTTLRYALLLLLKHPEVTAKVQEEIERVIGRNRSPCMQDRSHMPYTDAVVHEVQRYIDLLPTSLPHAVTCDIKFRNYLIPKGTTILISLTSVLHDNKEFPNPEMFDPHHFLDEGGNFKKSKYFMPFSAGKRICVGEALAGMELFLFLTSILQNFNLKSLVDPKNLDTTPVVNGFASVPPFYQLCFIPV
Chain of Glucagon receptor (Homo sapiens) (P47871 whole entry, looked up): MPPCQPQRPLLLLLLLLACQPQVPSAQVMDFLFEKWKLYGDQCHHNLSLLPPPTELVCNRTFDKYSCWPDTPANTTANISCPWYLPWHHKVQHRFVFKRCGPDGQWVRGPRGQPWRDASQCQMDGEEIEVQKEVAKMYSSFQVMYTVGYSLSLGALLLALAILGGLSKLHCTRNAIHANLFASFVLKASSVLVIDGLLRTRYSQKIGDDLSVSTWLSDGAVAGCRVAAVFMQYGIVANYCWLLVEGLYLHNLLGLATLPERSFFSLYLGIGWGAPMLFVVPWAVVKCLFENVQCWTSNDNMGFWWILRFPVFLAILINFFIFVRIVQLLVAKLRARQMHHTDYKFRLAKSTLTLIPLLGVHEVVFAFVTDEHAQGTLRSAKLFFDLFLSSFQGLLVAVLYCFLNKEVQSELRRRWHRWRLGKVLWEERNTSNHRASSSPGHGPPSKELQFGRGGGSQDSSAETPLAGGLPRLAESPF
Chain of Melanocortin receptor 4 (Homo sapiens) (P32245 whole entry): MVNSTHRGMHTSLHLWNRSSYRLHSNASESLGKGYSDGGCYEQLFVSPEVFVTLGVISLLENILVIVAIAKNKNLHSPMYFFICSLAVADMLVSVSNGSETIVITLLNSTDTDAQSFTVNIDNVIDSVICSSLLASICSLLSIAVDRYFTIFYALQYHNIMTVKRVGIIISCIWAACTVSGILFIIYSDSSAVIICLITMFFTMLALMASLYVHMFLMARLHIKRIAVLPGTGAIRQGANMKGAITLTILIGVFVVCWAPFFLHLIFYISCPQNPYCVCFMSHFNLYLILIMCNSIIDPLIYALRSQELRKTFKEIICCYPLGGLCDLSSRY
Chain of Cytochrome P450 3A4 (P08684 whole entry): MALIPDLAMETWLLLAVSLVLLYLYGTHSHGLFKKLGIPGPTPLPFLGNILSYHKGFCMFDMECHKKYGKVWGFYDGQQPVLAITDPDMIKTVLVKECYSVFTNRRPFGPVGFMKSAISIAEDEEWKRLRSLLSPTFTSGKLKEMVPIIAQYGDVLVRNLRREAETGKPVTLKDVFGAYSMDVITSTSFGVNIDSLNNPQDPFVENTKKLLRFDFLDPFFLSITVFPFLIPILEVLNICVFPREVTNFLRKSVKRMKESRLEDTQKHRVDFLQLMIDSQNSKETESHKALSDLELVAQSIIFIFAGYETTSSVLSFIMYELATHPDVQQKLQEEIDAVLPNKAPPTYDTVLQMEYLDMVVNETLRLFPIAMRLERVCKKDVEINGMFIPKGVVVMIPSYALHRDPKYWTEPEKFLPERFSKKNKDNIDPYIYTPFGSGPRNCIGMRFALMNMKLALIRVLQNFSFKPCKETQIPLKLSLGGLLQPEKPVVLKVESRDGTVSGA
Chain of Cytochrome P450 2D6 (P10635 whole entry): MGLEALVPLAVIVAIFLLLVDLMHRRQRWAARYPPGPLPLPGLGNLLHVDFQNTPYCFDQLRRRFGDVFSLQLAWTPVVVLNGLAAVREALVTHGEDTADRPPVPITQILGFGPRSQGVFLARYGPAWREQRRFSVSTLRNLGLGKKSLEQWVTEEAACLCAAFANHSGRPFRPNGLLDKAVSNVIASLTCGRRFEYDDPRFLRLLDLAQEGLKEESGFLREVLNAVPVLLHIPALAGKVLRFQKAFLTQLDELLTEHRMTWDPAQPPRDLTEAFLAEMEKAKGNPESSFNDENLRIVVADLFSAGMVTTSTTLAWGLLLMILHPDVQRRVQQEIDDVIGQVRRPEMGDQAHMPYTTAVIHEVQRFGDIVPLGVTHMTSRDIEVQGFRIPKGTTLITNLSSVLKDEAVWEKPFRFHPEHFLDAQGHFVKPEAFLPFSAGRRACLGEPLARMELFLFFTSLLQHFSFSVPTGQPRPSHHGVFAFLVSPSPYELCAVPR

CCN1CCCC1CNC(=O)c1cn(C2CCCC2)c(=O)c2c1c1ccccc1n2C (racemic)
Activity [1]: inactive | Activity [2]: inactive | EC50 ([3]; read-out: EC50): 4.1 µM | Emax [4]: 58.9%

CCCN1CCC[C@H]1CNC(=O)c1cn(C2CCCC2)c(=O)c2c1c1ccccc1n2C
EC50 ([3]; read-out: EC50): 6.5 µM | Emax [4]: 48.4%

CCCCCCN1CCC[C@H]1CNC(=O)c1cn(C2CCCC2)c(=O)c2c1c1ccccc1n2C
EC50 ([3]; read-out: EC50): 10.3 µM | Emax [4]: 55.7%

COc1ccccc1CN1CCC[C@H]1CNC(=O)c1cn(C2CCCC2)c(=O)c2c1c1ccccc1n2C
EC50 ([3]; read-out: EC50): 12.1 µM | Emax [4]: 68.3%

CCN1CCC[C@H]1CNC(=O)c1cn(C2CCCC2)c(=O)c2c1c1ccccc1n2C
IC50 (Cytochrome P450 1A2): > 20 µM | EC50 ([3]; read-out: EC50): 2.4 µM | EC50 ([3]; read-out: pEC50 (converted)): 2.04 µM | IC50 (Cytochrome P450 2D6): > 20 µM | Fu (Plasma [5]): > 10% | Emax [4]: 53.4% | IC50 (Cytochrome P450 3A4): 3.2 µM | IC50 (Cytochrome P450 2C9): > 20 µM | Fu (Plasma [6]): > 10%

Cn1c2ccccc2c2c(C(=O)NC[C@@H]3CCCN3CCc3ccccc3)cn(C3CCCC3)c(=O)c21
EC50 ([3]; read-out: EC50): 14.1 µM | EC50 ([3]; read-out: pEC50 (converted)): 18.2 µM | Emax [4]: 68.5%

CC(C)N1CCC[C@H]1CNC(=O)c1cn(C2CCCC2)c(=O)c2c1c1ccccc1n2C
IC50 (Cytochrome P450 1A2): > 30 µM | EC50 [7]: 8.4 µM | EC50 [8]: 1.8 µM | Emax [9]: 59.2% | Emax [10]: 59.2% | Emax [11]: 71.5% | Fu (Brain): 0.015 | CLint scaled [12]: 19.9 mL/min/kg | EC50 ([3]; read-out: EC50): 1.3 µM | Emax [13]: 20% | Vdss (Rattus norvegicus): 4 L/kg | Fu (Plasma [5]): 0.158 | Emax [4]: 59.2% | half-life [14]: 58 min | IC50 (Cytochrome P450 2C9): > 30 µM | K(p,uu,brain) (Nucleic Acid): 0.27 | Kp (Nucleic Acid): 2.7 | CLint scaled [15]: 69.9 mL/min/kg | EC50 [16]: 30 µM | Fu (Plasma [6]): 0.146

Reference: ChEMBL document CHEMBL3351313, “Discovery of (S)-2-cyclopentyl-N-((1-isopropylpyrrolidin2-yl)-9-methyl-1-oxo-2,9-dihydro-1H-pyrrido[3,4-b]indole-4-carboxamide (VU0453379): a novel, CNS penetrant glucagon-like peptide 1 receptor (GLP-1R) positive allosteric modulator (PAM)” (J Med Chem, 2014)
